Source: PubChem
E-selectin induc – E-selectin induction on HUVECs; HUVEC E-selectin immunofluorescence imaging; normalized: neutral wells 0, TNF-alpha wells 100; activation, % at 7.58 µM; actives 0.37% (n = 260,000);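 active means mean E-selectin-positive cell signal at least 10% of the positive control, reached in at least 60% of replicates, without over 20% cell loss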
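Material: HUVEC primary endothelial cells; Amount: 3,000 cells per well; Dosing: single concentration; Medium: EGM-2 growth medium on 0.1% gelatin-coated wells; Read-out basis: percent E-selectin-positive cells; Signal: immunofluorescence imaging; Control set: TNF-alpha, DMSO.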
XiGFP reactiv – reactivates the inactive X chromosome in mouse fibroblasts; XiGFP mouse fibroblasts, % GFP-positive cells imaging, 3 d; cells co-treated with 5-aza-dC sensitizer; scaled so ellipticine positive control = 100%; activation, % at 7.58 µM; actives 0.055% (n = 360,000); AID 743238;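 active means mean normalized replicate activation at least 10% and every replicate at or above 10%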
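System: SV40-immortalized XiGFP fibroblast cells, line 68-5-11 / Incubation: 3-day compound exposure, then 15 min fixation at room temperature / Compound: single concentration per compound, delivered by pin transfer / Buffer or medium: DMEM plus 5-aza-dC sensitizer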
PglD DTNB – PglD (C. jejuni) enzyme inhibition; purified PglD enzyme, DTNB colorimetric CoA detection; inhibition, % at 12.5 µM; actives 0.098% (n = 360,000); AID 602405; in the data active means inhibition above about 16%, passing the limit was not always enough
RAD54 branch – blocks human RAD54 Holliday junction branch migration | FAM/BHQ fluorescence | actives 0.14% (n = 360,000) | inhibition, % at 10.4 µM | Q92698 | AID 602329;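 active means mean normalized replicate activity at least 40 and at least half of replicates scoring 40 or more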;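 further: inhibitors cause a drop in the FAM fluorescence signal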
Target sequence (Q92698 whole entry, looked up): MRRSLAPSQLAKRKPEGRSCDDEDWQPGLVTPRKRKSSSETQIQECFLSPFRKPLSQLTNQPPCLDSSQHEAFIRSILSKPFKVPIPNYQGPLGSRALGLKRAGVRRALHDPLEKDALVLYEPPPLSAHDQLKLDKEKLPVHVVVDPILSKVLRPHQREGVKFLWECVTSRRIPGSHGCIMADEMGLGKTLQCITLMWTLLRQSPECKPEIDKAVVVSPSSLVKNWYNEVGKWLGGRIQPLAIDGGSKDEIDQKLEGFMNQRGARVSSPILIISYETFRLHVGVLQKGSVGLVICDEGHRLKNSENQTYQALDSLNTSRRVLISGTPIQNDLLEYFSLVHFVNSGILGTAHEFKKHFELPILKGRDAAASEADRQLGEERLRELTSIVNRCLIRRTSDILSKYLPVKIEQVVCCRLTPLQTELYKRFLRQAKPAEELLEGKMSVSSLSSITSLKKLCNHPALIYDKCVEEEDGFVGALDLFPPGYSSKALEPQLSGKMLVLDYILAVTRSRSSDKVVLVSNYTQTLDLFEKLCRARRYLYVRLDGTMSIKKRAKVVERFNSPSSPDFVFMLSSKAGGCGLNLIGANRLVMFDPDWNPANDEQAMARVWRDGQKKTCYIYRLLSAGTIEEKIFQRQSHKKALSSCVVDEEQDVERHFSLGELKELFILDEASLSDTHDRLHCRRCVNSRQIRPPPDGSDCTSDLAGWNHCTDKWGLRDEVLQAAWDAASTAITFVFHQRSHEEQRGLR
rRNA inh HTS – inhibitors of bacterial rRNA selective over humanized ribosomes. E. coli WT GFP vs humanized-ribosome RFP mutants, fluorescence, 24 h; hits give low values; DMSO median 0, no signal -100. GFP signal change (wild-type ribosome), % (concentration not given with the values). actives 1.6% (n = 350,000). AID 720706;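 active means significant combined selectivity score with lowered wild-type GFP, culture density cut under 30%, mutant RFP and density less affected; inactive means any of these conditions unmet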
RAD52 anneal inh – blocks human RAD52 DNA annealing | P43351 | recombinant RAD52 DNA annealing, FRET fluorescence | inhibition, % at 18.7 µM | actives 0.46% (n = 360,000) | AID 651710;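 active means every replicate showing at least 50% inhibition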
Numbers stand for hits; 0 = inactive; - = no result given. Shown are actives, neighbours in structure and some others; about 2% of the full set was active somewhere.

SMILES	E-selectin induc	XiGFP reactiv	PglD DTNB	RAD54 branch	rRNA inh HTS	RAD52 anneal inh
C/C=C/c1ccc2c(c1)O[C@@H](CNC)[C@H](C)CN([C@@H](C)CO)S2(=O)=O	0	0	-	-	0	-
COc1cc(/C=C/C(=O)OCC(=O)NC(C)c2ccccc2)cc(OC)c1OC (stereo unspecified)	0	0	0	0	-13.3	0
COc1cc(C)cc(C(=O)C=Cc2ccccc2)c1O	0	0	0	0	-52.1	0
Cc1ccc(S(=O)(=O)N[C@H]2CC[C@@H](CC(=O)NCc3ccncn3)O[C@@H]2CO)cc1	0	0	0	0	0	0
CCOC(=O)c1cnc(-n2nc(C)cc2C)nc1NC1CCCC1	0	0	0	0	-49	0
OC1(c2ccccc2F)CCN(Cc2nnnn2Cc2ccc(F)cc2)CC1	0	0	-	0	-21	0
COc1ccc(NC(=O)c2cc(-c3cccs3)on2)c(OC)c1	60.0	0	0	0	0	0
CC(C)[C@H]1COCc2cnnn2CCC[C@@H](C)C(=O)N1	-	0	-	-	0	-
Nc1ccc2c(c1)Cc1cc(N)c(Cl)cc1-2	0	0	0	0	-31	0
O=C(Nc1cc2c3c(c1)C1CCCC1CN3CC1CCCC21)c1ccccc1 (stereo unspecified)	-	-	0	50.2	-	-
CC(C)CC#Cc1cnc2c(c1)C(=O)N([C@H](C)CO)C[C@H](C)[C@@H](CN(C)C(=O)Nc1cc(F)ccc1F)O2	0	0	0	0	0	0
Cc1cccc2c1NC1(CCCC1)CC2C (stereo unspecified)	188	0	0	0	0	0
CCN1CCN(Cc2ccc(NC(=O)c3ccc(C)c(NC(=O)c4ccc5n[nH]nc5c4)c3)cc2C(F)(F)F)CC1	0	0	0	0	0	0
CN1CCN(C(=O)C[C@H]2CC[C@@H]3[C@H](COC[C@H](O)CN3C(=O)C3CCCC3)O2)CC1	0	0	0	0	0	0
COC(=O)c1cc2c(c3c4cc(F)ccc4n(S(=O)(=O)c4cccc(C)c4)c13)C(=O)N(Cc1ccc(C(F)(F)F)cc1)C2	0	0	-	-	-	0
CCOCCCNC(=O)/C=C1\Sc2ccccc2N(Cc2ccccc2F)C1=O	0	0	0	0	-17	0
COc1ccccc1NC(=O)C(C)OC(=O)C1CC(=O)N(c2ccc3c(c2)OCCO3)C1 (stereo unspecified)	107	0	0	0	0	0
O=C(NN=Cc1ccccc1O)c1cccc([N+](=O)[O-])c1	0	0	0	0	-27	0
CC1=NN(c2ccccc2)C(=O)C1N=Nc1ccccc1 (stereo unspecified)	59.5	0	-	-	0	0
COc1ccc(CCNC(=O)CCS(=O)(=O)c2ccc3c(c2)NC(=O)CS3)cc1OC	0	0	0	0	0	0
CC(C)NC(=O)N(C)C[C@@H]1OCCCC[C@H](C)Oc2ccc(NS(=O)(=O)c3ccc(Cl)cc3)cc2C(=O)N([C@H](C)CO)C[C@@H]1C	0	0	0	0	0	0
O=C(OCCc1ccccc1)c1cc(O)c(O)c(O)c1	0	0	0	0	0	0
Cc1cccc(-c2ccc([C@H]3[C@H](CO)N4CCCCN(Cc5cccnc5)C[C@@H]34)cc2)c1	-	-	0	0	-	0
COc1ccc(-c2nc(C#N)c(N3CCCCCC3)o2)cc1OC	-	-	-	-	-23	0
Cc1ccc(C)c(Nc2cc(C(=O)NCc3cccnc3)c3ccccc3n2)c1	0	0	0	0	-26	0
SMILES	E-selectin induc	XiGFP reactiv	PglD DTNB	RAD54 branch	rRNA inh HTS	RAD52 anneal inh
COc1ccc(C(=O)/C=C/c2ccc(O)cc2)cc1	-	-	0	0	-	0
O=C(NCC[C@H]1CC[C@@H](NS(=O)(=O)c2ccc(F)cc2)[C@H](CO)O1)Nc1ccc(F)cc1	0	0	0	0	0	0
CCS(=O)(=O)N1CCCCN2[C@H](CO)[C@H](c3ccc(-c4ccc(C(=O)N(C)C)cc4)cc3)[C@@H]2C1	0	0	0	0	0	0
CO[C@H](CN(C)Cc1cc(F)ccc1F)[C@@H](C)CN([C@H](C)CO)S(=O)(=O)c1ccc(Cl)cc1	0	0	0	0	0	0
C/C=C/c1ccc([C@@H]2[C@@H](CO)N3C(=O)CN(Cc4ccc(C(=O)OC)cc4)C[C@@H]23)cc1	0	0	-	-	0	0
C[C@@H]1CCCCO[C@H](CN(C)S(=O)(=O)c2cn(C)cn2)[C@H](C)CN([C@@H](C)CO)C(=O)c2cc(NS(=O)(=O)c3ccc(Cl)cc3)ccc2O1	-	0	0	0	0	0
CN(C)CC(=O)N1[C@@H](CO)[C@@H](c2ccccc2)C12CN(Cc1cc(F)ccc1F)C2	0	0	-	-	0	0
O=C(Nc1cccc(Cl)c1)N1[C@@H]2CNC[C@H]1C2c1ccc(-c2ccccc2)cc1 (stereo partly specified)	0	0	-	-	0	53
O=C1C(Cl)=C(N2CCN(c3ccccc3[N+](=O)[O-])CC2)C(=O)c2ccccc21	0	35	0	0	0	0
C/C=C/c1ccc2c(c1)O[C@H](CN(C)Cc1cccnc1)[C@H](C)CN([C@@H](C)CO)S2(=O)=O	0	0	0	0	0	0
N#Cc1cc2cc3c(cc2nc1SCC(=O)N1CCOCC1)OCO3	-	-	0	0	0	0
COC(=O)C1=CN(Cc2ccc(OC)cc2)C=C(C(=O)OC)C1c1ccsc1	0	0	-	-	-22	0
O=C(C[C@@H]1CC[C@H]2[C@@H](COC[C@H](O)CN2CC2CC2)O1)NCc1ccc(Cl)cc1	0	0	0	0	0	0
C[C@@H](O)C#Cc1cnc2c(c1)C(=O)N([C@@H](C)CO)C[C@H](C)[C@@H](CN(C)Cc1cccc(F)c1)O2	0	0	0	0	0	0
Cc1ccc(-n2c(C3CC3c3ccc(Cl)cc3)n[nH]c2=S)cc1 (stereo unspecified)	-	-	0	0	-33	0
COc1cccc2cc(C(=O)C3=C(O)C(=O)N(c4cc(C)on4)C3c3cccs3)oc12 (stereo unspecified)	-	0	-	0	-25.6	0
C[C@@H]1CN([C@H](C)CO)C(=O)c2cc(/C=C/c3ccccc3)cnc2O[C@@H]1CN(C)C(=O)Cc1cccnc1	0	0	0	0	0	0
O=C(COc1ccccc1)NCc1ccco1	-	0	0	0	0	0
COc1ccc(CN2CN(S(=O)(=O)c3ccccc3)c3nc4ccccc4nc32)cc1	0	0	-	-	-25	0
Cc1ccc(C(=O)/C=C/C(=O)c2ccc(C)cc2)cc1	0	0	-	-	-24	0
CN(C)C(=O)c1cccc(-c2ccc3c(c2)[C@H]2[C@H](CCN2C(=O)c2cnccn2)[C@H](CO)N3)c1	0	0	0	0	0	0
O=C(c1ccccc1)N1CCC2CCN(S(=O)(=O)c3ccccc3)CC21 (stereo unspecified)	0	0	-	-	0	0
O=C(C[C@H]1C=C[C@H](NC(=O)c2cccnc2)[C@H](CO)O1)NCc1ccc(Cl)c(Cl)c1	0	0	0	0	0	0
CCN(CC)CCN(C(=O)c1ccccc1OC)c1nc2ccc(F)cc2s1	0	0	-	-	-22	0
C=C1CC[C@@H]2[C@](C)(CO)[C@H](O)CC[C@@]2(C)[C@@H]1/C=C/C1=CCOC1=O	0	0	0	0	-23.1	0
COc1ccccc1N1CCN(/N=C\c2sccc2C)CC1	0	0	-	-	-27.6	0
O=C(Nc1ccc(F)cc1)N1CCCCN2[C@H](CO)[C@H](c3ccc(-c4ccccc4F)cc3)[C@H]2C1	-	-	0	0	-	60
Cc1ccc(C2CC2c2n[nH]c(=S)n2-c2ccc(C)cc2)cc1 (stereo unspecified)	-	-	0	0	0	0
